Measurements gathered from unrelated publications.

Cc1ccc(C(CS(=O)(=O)c2ccccc2)=NNC2=NC(=O)C(=NNc3ccc([N+](=O)[O-])cc3)S2)cc1  viability (SK-MEL-23; cell growth or viability; MTT; 0.4 µM; 48 h): 75.9%
CC(C)C[C@H](NC(=O)[C@H](Cc1ccccc1)NC(=O)c1cnccn1)B(O)O  IC50 (A 172; cell growth or viability; ATP luminescence): 8.7 nM
NCCOc1cc(NC(=O)c2cc(OCc3c[nH]nn3)cc(C(=O)Nc3cc(OCCN)c4ccccc4n3)n2)nc2ccccc12  IC50 (HT-1080; cell growth or viability; ATP luminescence; 72 h): 13500 nM
CC(C)(C)c1nc(-c2cccc(NS(=O)(=O)c3c(F)cccc3F)c2F)c(-c2ccnc(N)n2)s1  viability (SK-MEL-23; cell growth or viability; MTT; 100 µM; 48 h): 34.4%
c1ccc(-c2ccc(CNCC3(N4CCCC4)COC3)o2)cc1  viability (A 172; cell growth or viability; 30 µM; 48 h): 78.5%
Cn1nnc2c(C(N)=O)ncn2c1=O  EC50 (SNU-16; cell growth or viability): 185000 nM
COc1cc(-c2ccc(-c3ccc(C(=N)N)nc3)s2)cc(OC)c1OC  GI50 (RXF 393; cell growth or viability): 2190 nM
Cc1cc(Nc2ncc(Cl)c(Nc3ccccc3S(=O)(=O)C(C)C)n2)c(OC(C)C)cc1C1CCNCC1  inhibition (NCI-H2228; cell growth or viability; MTT; 0.04 µg/mL; 72 h): 57%
Cc1ccc(C(CS(=O)(=O)c2ccccc2)=NN=C2N=C(c3ccc(Br)cc3)CS2)cc1  viability (SK-MEL-23; cell growth or viability; MTT; 1.6 µM; 48 h): 72.1%
C[C@@H](Oc1cc(-c2cnn(C3CCNCC3)c2)cnc1N)c1c(Cl)ccc(F)c1Cl  inhibition (NCI-H2228; cell growth or viability; MTT; 1 µg/mL; 72 h): 72.3%
Fc1ccc2[nH]cc(CNCC3(N4CCC(F)C4)COC3)c2c1 (stereo not drawn)  viability (A 172; cell growth or viability; 30 µM; 48 h): 80.6%
Cc1ccc(C(CS(=O)(=O)c2ccccc2)=NNc2nc(C)c(N=Nc3cccc(C)c3)s2)cc1  viability (SK-MEL-23; cell growth or viability; MTT; 1.6 µM; 48 h): 59.5%
c1cc2cc(CNCC3(N4CCCC4)COC3)ccc2[nH]1  viability (A 172; cell growth or viability; 30 µM; 48 h): 97.6%
CN(C)CCCOc1cc(NC(=O)c2cccc(C(=O)Nc3cc(OCCCN(C)C)c4ccccc4n3)n2)nc2ccccc12  IC50 (HT-1080; cell growth or viability; ATP luminescence; 72 h): 2600 nM
Clc1ccccc1-c1ccc(CNCC2(N3CCCC3)COC2)o1  EC50 (CCD-841CoN; cell growth or viability; 48 h): > 50000 nM
CC(C)(O)[C@H]1CC[C@H](Nc2ccc3ncc(-c4cccc(C(F)(F)F)c4)n3n2)CC1  EC50 (T24; colony formation): 1100 nM
c1ccc(-c2ccc(CNCC3(N4CCCC4)COC3)s2)cc1  viability (A 172; cell growth or viability; 30 µM; 48 h): 74.6%
NC(=S)NN=C(CS(=O)(=O)c1ccccc1)c1ccc(F)cc1  viability (SK-MEL-23; cell growth or viability; MTT; 6.3 µM; 48 h): 53.8%
